# Non-standard residues stand in square brackets, D forms with d. Residues, ends and D or L forms follow the SMILES beside them. d(hArg(Et2)) = CCN=C(NCC)NCCCC[C@@H](N)C(=O)O; dPhe(4-Cl) = N[C@H](Cc1ccc(Cl)cc1)C(=O)O; d2Nal = N[C@H](Cc1ccc2ccccc2c1)C(=O)O
# Columns and labels:
# Assay type in all cases: functional
# Rattus norvegicus [1] = species on record: Rattus norvegicus; test: Antiovulatory activity was expressed as the percentage of 8 rats blocked at a dose 7.5 ug.
# Summary of the method: (§1)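 Sprague-Dawley rats given peptide by subcutaneous injection at noon on the day of proestrus, in 40% propane-1,2-diol–0.9% saline vehicle. Oviducts examined for ova the following day.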
# Rattus norvegicus [2] = species on record: Rattus norvegicus; test: Antiovulatory activity was expressed as the percentage of 10 rats blocked at a dose 3 ug.; summary of the method: as §1
# Rattus norvegicus [3] = species on record: Rattus norvegicus; test: Antiovulatory activity was expressed as the percentage of 8 rats blocked at a dose 1 ug.; summary of the method: as §1
# Rattus norvegicus [4] = species on record: Rattus norvegicus; test: Antiovulatory activity was expressed as the percentage of 8 rats blocked at a dose 3 ug.; summary of the method: as §1
# Rattus norvegicus [5] = species on record: Rattus norvegicus; test: Antiovulatory activity was expressed as the percentage of 9 rats blocked at a dose 1 ug.; summary of the method: as §1
SMILES,Antiovulatory activity (Rattus norvegicus [2]),Antiovulatory activity (Rattus norvegicus [3]),Antiovulatory activity (Rattus norvegicus [4]),also measured
CC(=O)N[C@H](Cc1ccc(Cl)cc1)C(=O)N[C@H](Cc1ccc(Cl)cc1)C(=O)N[C@H](Cc1c[nH]c2ccccc12)C(=O)N[C@@H](CO)C(=O)N[C@@H](Cc1ccc(O)cc1)C(=O)N[C@H](Cc1ccccc1)C(=O)N[C@@H](Cc1ccccc1)C(=O)N[C@@H](CCCN=C(N)N)C(=O)N1CCC[C@H]1C(=O)N[C@H](C)C(N)=O,,,,Antiovulatory activity (Rattus norvegicus [1]): 8%
CC(=O)N[C@H](Cc1ccc2ccccc2c1)C(=O)N[C@H](Cc1ccc2ccccc2c1)C(=O)N[C@H](Cc1ccccc1)C(=O)N[C@@H](CO)C(=O)N[C@@H](Cc1ccc(O)cc1)C(=O)N[C@H](CCCN=C(N)N)C(=O)N[C@@H](Cc1ccccc1)C(=O)N[C@@H](CCCN=C(N)N)C(=O)N1CCC[C@H]1C(=O)N[C@H](C)C(N)=O,100%,,,
CC(=O)N[C@H](Cc1ccc2ccccc2c1)C(=O)N[C@H](Cc1ccc(O)cc1)C(=O)N[C@H](Cc1ccc(O)cc1)C(=O)N[C@@H](CO)C(=O)N[C@@H](Cc1ccc(O)cc1)C(=O)N[C@H](CCCN=C(N)N)C(=O)N[C@@H](Cc1ccccc1)C(=O)N[C@@H](CCCN=C(N)N)C(=O)N1CCC[C@H]1C(=O)N[C@H](C)C(N)=O,,0%,,
CC(=O)N[C@H](Cc1ccc2ccccc2c1)C(=O)N[C@H](Cc1ccc(Cl)cc1)C(=O)N[C@H](Cc1ccc(Cl)cc1)C(=O)N[C@@H](CO)C(=O)N[C@@H](Cc1ccc(O)cc1)C(=O)N[C@H](CCCN=C(N)N)C(=O)N[C@@H](Cc1ccccc1)C(=O)N[C@@H](CCCN=C(N)N)C(=O)N1CCC[C@H]1C(=O)N[C@H](C)C(N)=O,,0%,63%,
CCNC(=NCCCC[C@@H](NC(=O)[C@H](Cc1ccc(O)cc1)NC(=O)[C@H](CO)NC(=O)[C@@H](Cc1c[nH]c2ccccc12)NC(=O)[C@@H](Cc1ccc(Cl)cc1)NC(=O)[C@@H](Cc1ccc2ccccc2c1)NC(C)=O)C(=O)N[C@@H](Cc1ccccc1)C(=O)N[C@@H](CCCN=C(N)N)C(=O)N1CCC[C@H]1C(=O)N[C@H](C)C(N)=O)NCC (Ac-[d2Nal][dPhe(4-Cl)][dW]SY[d(hArg(Et2))]FRP[dA]-NH2),,63%,,
CC(=O)N[C@H](Cc1ccc2ccccc2c1)C(=O)N[C@H](Cc1ccc2ccccc2c1)C(=O)N[C@H](Cc1c[nH]cn1)C(=O)N[C@@H](CO)C(=O)N[C@@H](Cc1ccc(O)cc1)C(=O)N[C@H](CCCN=C(N)N)C(=O)N[C@@H](Cc1ccccc1)C(=O)N[C@@H](CCCN=C(N)N)C(=O)N1CCC[C@H]1C(=O)N[C@H](C)C(N)=O,0%,,,
CC(=O)N[C@H](Cc1ccc(Cl)cc1)C(=O)N[C@H](Cc1ccccc1)C(=O)N[C@H](Cc1ccccc1)C(=O)N[C@@H](CO)C(=O)N[C@@H](Cc1ccc(O)cc1)C(=O)N[C@H](CCCN=C(N)N)C(=O)N[C@@H](Cc1ccccc1)C(=O)N[C@@H](CCCN=C(N)N)C(=O)N1CCC[C@H]1C(=O)N[C@H](C)C(N)=O,,,63%,
CC(=O)N[C@H](Cc1ccccc1)C(=O)N[C@H](Cc1ccccc1)C(=O)N[C@H](Cc1ccccc1)C(=O)N[C@@H](CO)C(=O)N[C@@H](Cc1ccc(O)cc1)C(=O)N[C@H](CCCN=C(N)N)C(=O)N[C@@H](Cc1ccccc1)C(=O)N[C@@H](CCCN=C(N)N)C(=O)N1CCC[C@H]1C(=O)N[C@H](C)C(N)=O,,,0%,
CC(=O)N[C@H](Cc1ccc2ccccc2c1)C(=O)N[C@H](Cc1ccccc1)C(=O)N[C@H](Cc1ccc(O)cc1)C(=O)N[C@@H](CO)C(=O)N[C@@H](Cc1ccc(O)cc1)C(=O)N[C@H](CCCN=C(N)N)C(=O)N[C@@H](Cc1ccccc1)C(=O)N[C@@H](CCCN=C(N)N)C(=O)N1CCC[C@H]1C(=O)N[C@H](C)C(N)=O,,,,Antiovulatory activity (Rattus norvegicus [5]): 0%
CC(=O)N[C@H](Cc1c[nH]c2ccccc12)C(=O)N[C@H](Cc1ccccc1)C(=O)N[C@H](Cc1ccccc1)C(=O)N[C@@H](CO)C(=O)N[C@@H](Cc1ccc(O)cc1)C(=O)N[C@H](CCCN=C(N)N)C(=O)N[C@@H](Cc1ccccc1)C(=O)N[C@@H](CCCN=C(N)N)C(=O)N1CCC[C@H]1C(=O)N[C@H](C)C(N)=O,0%,,,

# — ChEMBL document CHEMBL1123924, “Structure-activity studies of antagonists of luteinizing hormone-releasing hormone with emphasis on the amino-terminal region” (1987)
